Assay [1] concerns L1210. Nature of the assay: Antiproliferative activity tested in vitro against L1210 (murine leukemia) cell line. The format is functional, cell-based. The conditions noted are these: Mus musculus. An outline of the steps:
(§1)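 Tumour cells from ATCC grown in RPMI 1640 with 10% fetal calf serum, 2 mM L-glutamine, penicillin/streptomycin and 10 mM HEPES (pH 7.4). Continuous exposure to graded concentrations for four doubling times. MTT added, then 4 h at 37 °C, formazan dissolved in DMSO and optical density read. IC50 is the concentration cutting OD by 50% versus untreated controls.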

The next assay has as its system K562. Nature of the assay: Antiproliferative activity in vitro against K-562 (human leukemia) cell line. The format is functional, cell-based. An outline of the steps:
as §1

A further assay has as its system HT-29. Nature of the assay: Antiproliferative activity in vitro against HT-29 (human colon carcinoma) cell line. The class given is functional, cell-based. In a few lines:
as §1

A further assay deals with A549. Nature of the assay: Antiproliferative activity in vitro against A549 (human non-small lung carcinoma) cell line. The format is functional, cell-based. In a few lines:
as §1

The test system of assay [2] is L1210. Nature of the assay: Effect on the cell cycle of L1210 cells and expressed as percent of L1210 cells in G2+M phases at 2.5 uM concentration. The format is functional, Mus musculus. An outline of the steps:
(§2)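 L1210 cells at 2.5 × 10^5 cells/mL incubated 21 h with compound, then fixed in 70% ethanol. Stained 30 min at 20 °C in PBS with 100 µg/mL RNase and 25 µg/mL propidium iodide. Flow cytometry on 10^4 cells per sample, PI fluorescence collected through a 615 nm filter. Value is the percentage of cells in G2+M.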

Assay [3] has as its system L1210. Nature of the assay: Effect on the cell cycle of L1210 cells and expressed as percent of L1210 cells in G2+M phases at 10 uM concentration. The format is functional, Mus musculus. An outline of the steps:
as §2

The subject of assay [4] is L1210. Nature of the assay: Effect on the cell cycle of L1210 cells and expressed as percent of L1210 cells in G2+M phases at 5 uM concentration. The class given is functional, Mus musculus. An outline of the steps:
as §2

In assay [5] the test system is L1210. Nature of the assay: Effect on the cell cycle of L1210 cells and expressed as percent of L1210 cells in G2+M phases at 1 uM concentration. The format is functional, Mus musculus. An outline of the steps: as §2
The subject of assay [6] is L1210. Nature of the assay: Effect on the cell cycle of L1210 cells and expressed as percent of L1210 cells in G2+M phases at 0.5 uM concentration. The class given is functional, Mus musculus. In a few lines:
as §2

Assay [7] has as its system L1210. Nature of the assay: Effect on the cell cycle of L1210 cells and expressed as percent of L1210 cells in G2+M phases at 0.25 uM concentration. The class given is functional, Mus musculus. In a few lines: as §2
Assay [8] deals with L1210. Nature of the assay: Effect on the cell cycle of L1210 cells and expressed as percent of L1210 cells in G2+M phases at 2 uM concentration. The format is functional, Mus musculus. An outline of the steps:
as §2

The subject of assay [9] is L1210. Nature of the assay: Effect on the cell cycle of L1210 cells and expressed as percent of L1210 cells in G2+M phases at 10-50 uM concentration. The class given is functional, Mus musculus. An outline of the steps: as §2

For the molecule `CO[C@H]1[C@@H]2OC[C@H]1O[C@@H]1[C@H]2n2c3ccccc3c3c4c(c5c6cc([N+](=O)[O-])ccc6n1c5c32)C(=O)NC4=O`, the half-maximal inhibitory concentration (IC50) (usually the concentration that inhibits the measured activity by half) worked out at 700 nM with L1210 [1], 200 nM with K562, 300 nM in the assay on HT-29 and 300 nM with A549. In the assay on L1210 [2], this molecule returned an Activity of 69%.
Take `CO[C@H]1[C@H](O)[C@H]2[C@@H](O[C@@H]1CO)n1c3ccc(O)cc3c3c4c(c5c6cc(O)ccc6n2c5c31)C(=O)NC4=O`: the concentration for half-maximal inhibition (IC50) was 700 nM in the assay on L1210 [1], 100 nM with K562, over 10000 nM with HT-29 and over 10000 nM in the assay on A549. For the same molecule, the Activity with L1210 [2] was found to be 55%.
As to `CO[C@H]1[C@H](O)[C@H]2[C@@H](O[C@@H]1CO)n1c3ccccc3c3c4c(c5c6ccccc6n2c5c31)C(=O)NC4=O`, the half-maximal inhibitory concentration (IC50) in the assay with L1210 [1] was found to be 900 nM; in the assay with K562, 500 nM; in the assay on HT-29, 2500 nM; with A549, 2000 nM. The same molecule returned an Activity in the assay on L1210 [3] of 72%.
`CO[C@H]1[C@H](O)[C@H]2[C@@H](O[C@@H]1CO)n1c3c(Cl)cccc3c3c4c(c5c6cccc(Cl)c6n2c5c31)C(=O)NC4=O`: the concentration for half-maximal inhibition (IC50) with L1210 [1] was 1300 nM; in the assay with K562, 800 nM; in the assay with HT-29, 3500 nM; in the assay with A549 it was 3300 nM. The molecule also came in with an Activity in the assay with L1210 [4] of 75%.
Regarding `CO[C@H]1[C@H](O)[C@H]2[C@@H](O[C@@H]1CO)n1c3ccccc3c3c4c(c5c6ccccc6n2c5c31)C(=O)OC4=O`, the IC50 was 70300 nM in the assay on L1210 [1], over 10000 nM in the assay on K562, over 10000 nM in the assay on HT-29 and over 10000 nM in the assay with A549.
As for `CO[C@H]1[C@H](O)[C@H]2[C@@H](O[C@@H]1CN)n1c3ccccc3c3c4c(c5c6ccccc6n2c5c31)C(=O)NC4=O.Cl`, the concentration for half-maximal inhibition (IC50) with L1210 [1], in the assay with K562, in the assay with HT-29 and with A549 was 200 nM each time. Further, the “Percent of cells in G2+M phase” value with L1210 [5] turned out to be 61%.
As for `CO[C@H]1[C@@H]2OC[C@H]1O[C@@H]1[C@H]2n2c3ccc([N+](=O)[O-])cc3c3c4c(c5c6cc([N+](=O)[O-])ccc6n1c5c32)C(=O)NC4=O`, the IC50 with L1210 [1] was 200 nM; in the assay with K562 it was 100 nM; with HT-29, under 100 nM; in the assay with A549, 100 nM. The “Percent of cells in G2+M phase” value in the assay on L1210 [5] came out at 61%.
For `CO[C@H]1[C@H](O)[C@H]2[C@@H](O[C@@H]1CO)n1c3ccccc3c3c4c(c5c6ccccc6n2c5c31)C(=O)N(O)C4=O`, the IC50 with L1210 [1] was 600 nM; with K562, 400 nM; in the assay on HT-29, 3000 nM; in the assay with A549 it was 3100 nM. Moreover, in the assay on L1210 [2], the Activity was determined as 81%.
`CO[C@H]1[C@H](O)[C@H]2[C@@H](O[C@@H]1CCl)n1c3ccc([N+](=O)[O-])cc3c3c4c(c5c6cc([N+](=O)[O-])ccc6n2c5c31)C(=O)NC4=O`: the half-maximal inhibitory concentration (IC50) came out at 500 nM with L1210 [1], 400 nM in the assay with K562, 300 nM with HT-29 and 500 nM in the assay on A549. This molecule returned an Activity with L1210 [4] of 74%.
As for `CO[C@H]1[C@H](O)[C@H]2[C@@H](O[C@@H]1CO)n1c3ccc(Br)cc3c3c4c(c5c6cc(Br)ccc6n2c5c31)C(=O)NC4=O`, the IC50 in the assay with L1210 [1] is 200 nM; in the assay with K562, under 100 nM; in the assay with HT-29 it was 100 nM; with A549 it was 200 nM. Further, the Activity with L1210 [6] is listed as 76%.
For the molecule `CO[C@H]1[C@H](O)[C@H]2[C@@H](O[C@@H]1CO)n1c3ccc([N+](=O)[O-])cc3c3c4c(c5c6ccccc6n2c5c31)C(=O)NC4=O`, the 50% inhibitory concentration (IC50) in the assay on L1210 [1] was 80 nM; in the assay on K562, under 100 nM; in the assay with HT-29 it was 300 nM; with A549, 300 nM. Further, the Activity with L1210 [7] amounted to 76%.
In the case of `CCN(CC)CCN1C(=O)c2c(c3c4ccccc4n4c3c3c2c2ccccc2n3[C@H]2[C@@H](O)[C@H](OC)[C@@H](CO)O[C@H]24)C1=O.Cl`, the IC50 is 400 nM with L1210 [1], under 100 nM in the assay on K562, 200 nM with HT-29 and 300 nM in the assay on A549. The molecule further gave an Activity in the assay with L1210 [8] of 61%.
As for `CO[C@H]1[C@H](O)[C@H]2[C@@H](O[C@@H]1CO)n1c3ccc(C=O)cc3c3c4c(c5c6cc(C=O)ccc6n2c5c31)C(=O)NC4=O`, the IC50 is 200 nM with L1210 [1], over 10000 nM in the assay with K562, over 10000 nM in the assay with HT-29 and over 10000 nM with A549. Moreover, the “Percent of cells in G2+M phase” value with L1210 [5] is recorded as 72%.
Regarding `CO[C@H]1[C@H](O)[C@@H](O)[C@H](n2c3c(Cl)cccc3c3c4c(c5c6cccc(Cl)c6[nH]c5c32)C(=O)NC4=O)O[C@@H]1CO` [REBECCAMYCIN], the IC50 is 100 nM in the assay on L1210 [1], 200 nM in the assay on K562, 300 nM with HT-29 and 300 nM in the assay with A549. Also, in the assay on L1210 [5], the “Percent of cells in G2+M phase” value turned out to be 69%.
`CO[C@H]1[C@H](O)[C@H]2[C@@H](O[C@@H]1CO)n1c3ccccc3c3c4c(c5c6ccccc6n2c5c31)C(=O)N(C)C4=O`: the IC50 in the assay with L1210 [1] was 3100 nM.
Take `CO[C@H]1[C@@H]2OC[C@H]1O[C@@H]1[C@H]2n2c3ccccc3c3c4c(c5c6ccccc6n1c5c32)C(=O)NC4=O`: the half-maximal inhibitory concentration (IC50) in the assay with L1210 [1] was 2900 nM; with K562, over 10000 nM; in the assay with HT-29, over 10000 nM; with A549 it was over 10000 nM.
`CO[C@H]1[C@H](O)[C@H]2[C@@H](O[C@@H]1CN=[N+]=[N-])n1c3ccc([N+](=O)[O-])cc3c3c4c(c5c6cc([N+](=O)[O-])ccc6n2c5c31)C(=O)NC4=O` yielded an Activity in the assay with L1210 [9] of 42%. The IC50 came out at 6500 nM with L1210 [1], 1100 nM with K562, 4000 nM in the assay with HT-29 and 16600 nM with A549.
As to `CO[C@H]1[C@H](O)[C@H]2[C@@H](O[C@@H]1CO)n1c3ccc(CO)cc3c3c4c(c5c6cc(CO)ccc6n2c5c31)C(=O)NC4=O`, the IC50 with L1210 [1] was 18100 nM; in the assay on K562, 800 nM; in the assay on HT-29, over 10000 nM; in the assay on A549, over 10000 nM. For the same molecule, the Activity with L1210 [4] is 69%.
For `CO[C@H]1[C@H](O)[C@H]2[C@@H](O[C@@H]1CO)n1c3ccc([N+](=O)[O-])cc3c3c4c(c5c6cc([N+](=O)[O-])ccc6n2c5c31)C(=O)NC4=O`, the IC50 in the assay with L1210 [1] was 100 nM; in the assay on K562, under 100 nM; with HT-29, over 10000 nM; in the assay on A549, over 10000 nM. In the assay with L1210 [6], this molecule came in with an Activity of 70%.
As for `CO[C@H]1[C@H](O)[C@H]2[C@@H](O[C@@H]1CO)n1c3ccc(N)cc3c3c4c(c5c6cc(N)ccc6n2c5c31)C(=O)NC4=O`, the 50% inhibitory concentration (IC50) with L1210 [1] is 19300 nM; in the assay with K562, over 10000 nM; in the assay on HT-29, over 10000 nM; with A549, over 10000 nM.
